This note sets out measurements from ChEMBL document CHEMBL4138067, “Design, synthesis and cytotoxicity of bengamide analogues and their epimers” (Medchemcomm, 2017).

Assay type in all cases: functional
In one experiment the test system is Lu1. Nature of the experiment: Cytotoxicity in human Lu1 cells assessed as reduction in cell growth incubated for 72 hrs by neutral red staining based colorimetry. Particulars: Lu1, 72 h. Put shortly:
(§1)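 Cells grown in D-MEM with 10% fetal calf serum, 2 mM L-glutamine, penicillin G, streptomycin and gentamicin, seeded at 3 × 10^3 cells per mL. Compound stocks in DMSO/H2O (1/9). Exposure 72 h at 37 °C in air/CO2 (95:5). Living cells stained with neutral red, optical density read at 540 nm. Run in triplicate. IC50 taken as concentration inhibiting growth to 50% of untreated control.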

Another experiment deals with HeLa. Nature of the experiment: Cytotoxicity in human HeLa cells assessed as reduction in cell growth incubated for 72 hrs by neutral red staining based colorimetry. Put shortly: as §1
A further experiment concerns HL-60. Nature of the experiment: Cytotoxicity in human HL60 cells assessed as reduction in cell growth incubated for 72 hrs by neutral red staining based colorimetry. Conditions: HL-60, 72 h. The method, boiled down: as §1
For a further experiment, the system named is KB. The experiment can be described thus: Cytotoxicity in human KB cells assessed as reduction in cell growth incubated for 72 hrs by neutral red staining based colorimetry. Put shortly: as §1
Another experiment relates to HepG2. The experiment can be described thus: Cytotoxicity in human HepG2 cells assessed as reduction in cell growth incubated for 72 hrs by neutral red staining based colorimetry. Particulars: HepG2, 72 h. The method, boiled down: as §1
Another experiment deals with MCF7. Nature of the experiment: Cytotoxicity in human MCF7 cells assessed as reduction in cell growth incubated for 72 hrs by neutral red staining based colorimetry. Conditions: MCF7, 72 h. The method, boiled down: as §1

SMILES strings stand for the structures.

Take `CO[C@@H](C(=O)N[C@H]1CC[C@@H](O)CNC1=O)[C@H](O)[C@@H](O)[C@H](O)/C=C/C(C)(C)C`: the IC50 (in general, the concentration needed to halve the response being measured) is 23.4 µM in the experiment with Lu1; over 150 µM in the experiment on HeLa; over 150 µM in the experiment on HL-60; 62.6 µM in the experiment on KB; over 150 µM with HepG2; 23.4 µM in the experiment on MCF7.
As to `CO[C@@H](C(=O)N[C@@H]1CCCCNC1=O)[C@H](O)[C@@H](O)[C@H](O)/C=C/C(C)(C)C`, the half-inhibitory concentration (IC50) with Lu1 is 0.5 µM; in the experiment on HeLa, 2.1 µM; in the experiment with HL-60 it was 5.3 µM; with KB it was 1.1 µM; with HepG2 it was 1.1 µM; in the experiment with MCF7, 0.2 µM.
With `CO[C@@H](C(=O)N[C@@H]1CC[C@@H](O)CNC1=O)[C@H](O)[C@@H](O)[C@H](O)/C=C/C(C)(C)C`, the concentration for half-maximal inhibition (IC50) was found to be 17.2 µM in the experiment on Lu1; 15.4 µM in the experiment with HeLa; 12.1 µM with HL-60; 5.1 µM in the experiment on KB; 21.3 µM in the experiment with HepG2; 165 µM with MCF7.
`CO[C@@H](C(=O)N[C@H]1CCCCNC1=O)[C@H](O)[C@@H](O)[C@H](O)/C=C/C(C)(C)C`: the concentration for half-maximal inhibition (IC50) in the experiment with Lu1 amounted to 4.3 µM; in the experiment with HeLa, 60.7 µM; with HL-60, 83.3 µM; in the experiment with KB, 21 µM; in the experiment on HepG2 it was 21.1 µM; in the experiment with MCF7 it was 1.3 µM.
With `CO[C@@H](C(=O)N[C@@H]1CC[C@H](O)CNC1=O)[C@H](O)[C@@H](O)[C@H](O)/C=C/C(C)(C)C`, the IC50 is 36.3 µM with Lu1; over 150 µM in the experiment with HeLa; over 150 µM in the experiment with HL-60; 23.7 µM in the experiment on KB; 138 µM with HepG2; 80.4 µM in the experiment with MCF7.
For `CO[C@@H](C(=O)N[C@@H]1CCCCNC1=O)[C@@H]1OC(C)(C)O[C@H](/C=C/C(C)(C)C)[C@@H]1O`, the IC50 with Lu1, in the experiment on HeLa, in the experiment with HL-60, in the experiment on KB, in the experiment with HepG2 and with MCF7 was over 150 µM in each case.
On to `CO[C@@H](C(=O)N[C@H]1CC[C@H](O)CNC1=O)[C@H](O)[C@@H](O)[C@H](O)/C=C/C(C)(C)C`, for which the IC50 in the experiment on Lu1 is 10 µM; in the experiment with HeLa it was over 150 µM; with HL-60, over 150 µM; in the experiment on KB it was 19.8 µM; with HepG2, 103 µM; in the experiment with MCF7, 144 µM.
Take `CO[C@@H](C(=O)N[C@H]1CCCCNC1=O)[C@@H]1OC(C)(C)O[C@H](/C=C/C(C)(C)C)[C@@H]1O`: the 50% inhibitory concentration (IC50) in the experiment on Lu1, in the experiment on HeLa, with HL-60, in the experiment with KB, with HepG2 and in the experiment on MCF7 was over 150 µM throughout.
On to `Cc1c2ccncc2c(C)c2c1[nH]c1ccccc12` [ELLIPTECINE], for which the IC50 in the experiment on Lu1 amounted to 1.6 µM; with HeLa it was 1.6 µM; in the experiment on HL-60, 2 µM; in the experiment with KB, 1.2 µM; in the experiment with MCF7, 2.4 µM.
